Compounds with a hit are over-represented: about 27% of the library has one in this group of screens.
HIV Rev-RRE inh – disrupts HIV-1 Rev binding to RRE RNA; Rev peptide-RRE RNA binding, FRET; AID 704; inhibition, % at 8 µM; P05866; 97,000 compounds, 0.79% hits;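 active means inhibition above the screen-wide mean plus 3 SD, cut at about 35% in these data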
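System: Cy5-labelled duplex RRE RNA binding fluorescein-labelled HIV Rev peptide; Signal: fluorescein-to-Cy5 FRET, 480 nm excitation; Also added: labelled Rev peptide; Compound: one concentration, 8 µM nominal; Buffer or medium: HEPES pH 7.5 salt buffer with EDTA; Read-out: % inhibition of FRET ratio versus controls; Schedule: 5 min preincubation and 15 min binding, 25 °C.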
CYP2C19 inhib – blocks human cytochrome P450 2C19. CYP2C19 Supersomes, luciferin-H EGE luminescence, 30 min. inhibition, % at 5 µM. 96,000 compounds, 21% hits;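 active means CYP2C19 inhibition above a set limit at 5 µM in the primary screen, cut at about 50% in these data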
CYP2C9 act – increases human cytochrome P450 2C9 activity; P11712; recombinant CYP2C9, luciferin-H conversion, luminescence; active compounds read high; factor 1 = untreated enzyme, 0 = blocked; activation factor at 5 µM; 96,000 compounds, 1.4% hits; AID 1024;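 active means activation factor of 2 or more for CYP2C9 at a 5 µM dose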
Cav3 T inh – blocks human Cav3.2 T-type calcium channel; 100,000 compounds, 4% hits; B-score at 10 µM; Cav3.2-expressing cells, Fluo-4 calcium fluorescence FDSS; active compounds read low; O95180;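 active means single-dose well whose peak fluorescence ratio is a statistical outlier from its plate by either plate-standardised score or position-corrected B-score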
CYP2C9 inh – inhibitors of human CYP2C9; CYP2C9 Supersomes, luciferin-H conversion, luminescence; 96,000 compounds, 20% hits; P11712; AID 777; inhibition, % at 5 µM;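 active means blocking of liver enzyme CYP2C9 beyond about 50% at 5 µM, limit read from the data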
CYP2C19 act – activators of human cytochrome P450 2C19 | P33261 | recombinant CYP2C19, luciferin-H EGE luminescence; active compounds read high; 0 = fully inhibited enzyme, 1 = untreated enzyme | activation factor at 5 µM | 96,000 tested, under 10 active;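 active means activation factor of at least 2 at 5 µM in the primary screen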
Numbers stand for hits; 0 = inactive; - = no result shown; [ ] = dose if it differs, or a comment.

SMILES	HIV Rev-RRE inh	CYP2C19 inhib	CYP2C9 act	Cav3 T inh	CYP2C9 inh	CYP2C19 act
Cc1nn(Cc2ccccc2)c(C)c1C(=O)OCC(=O)Nc1ccccc1SCC#N	61	86	0	0	96	0
N#CC1=C(N)Oc2c(c(=O)oc3ccccc23)C1c1cccnc1 (stereo not drawn)	-	0	0	0	64	0
Cc1ccc(S(=O)(=O)CC(C)(O)C(=O)Nc2cccc(C(F)(F)F)c2)cc1 (stereo not drawn)	0	0	0	0	0	0
NC1CCCCC1N=Cc1c(O)n(Cc2ccc(F)cc2)c(=O)[nH]c1=O (stereo not drawn)	0	0	0	0	76	0
Cn1cccc1CNCCc1ccc(F)cc1	0	-	-	0	-	-
C=C1C[C@]2(O)[C@@]3(C)CCC(=O)C(C)(C)C3=C(O)C(=O)[C@@]2(C)[C@@H]2C(=O)O[C@@](C)(C(=O)OC)C(=O)[C@@]12C	-	-	-	0	-	-
Cc1nn(Cc2ccccc2Cl)c(Cl)c1C(=O)OCC(=O)NCc1ccco1	0	0	0	0	0	0
CCCNC(=O)N1[C@H]2CC[C@@H]1C(C(=O)OC)=C(c1cc3ccccc3s1)C2	-	-	-	0	-	-
CC(=O)c1cccc(OCC(O)CN2CC=C(c3ccccc3)CC2)c1 (stereo not drawn)	0	55	0	0	51	0
N[C@@H]1CCCC[C@H]1N.O=C(O)C(=O)O.[Pt]	-	-	-	0	-	-
COc1ccc(N2C(=O)NC(=O)C(CCc3ccncc3)(CCc3ccncc3)C2=O)cc1	0	-	-	0	-	-
CCOC(=O)c1ccc(NC(=O)c2c(O)[nH]c(=O)[nH]c2=O)cc1	140[fluorescence artefact?]	0	0	-	0	0
C1CNC2NCCNC2N1 (stereo not drawn)	0	0	0	0	0	0
O=C(O)CP(=O)(O)c1ccc(Cl)cc1	0	0	0	0	0	0
Cc1nn(Cc2ccccc2)c(C)c1C(=O)OCC(=O)NCc1ccco1	0	60	0	0	70	0
Cc1cc(OCC(=O)O)c2c3c(c(=O)oc2c1)CCCC3	0	0	0	0	0	0
CCCCCCCSc1cc(OC)c(CCN(C)C)cc1OC	0	67	0	-	0	0
O=c1c2ccccc2nc(-c2ccco2)n1-c1ccncc1	0	0	0	0	0	0
CC[C@@H](C(N)=O)N1CCCC1=O	-	-	-	0	-	-
COC(=O)c1ccc(COc2cc(C)cc3oc(=O)c4c(c23)CCCC4)o1	0	79	0	0	98	0
CCCCCCn1c(O)c(C=NC2CCCCC2N)c(=O)[nH]c1=O (stereo not drawn)	0	0	0	0	52	0
O=C(Cc1ccccc1)N1CCN(Cc2cccnc2)CC1	0	76	0	0	0	0
CCCCn1c(O)c(C=NC2CCCCC2N)c(=O)[nH]c1=O (stereo not drawn)	0	0	0	0	0	0
Cc1cc(NC(=O)COC(=O)c2c(C)nn(Cc3ccccc3)c2C)no1	0	0	0	0	65	0
COc1cccc(Oc2c(C)oc3cc(OC(=O)N(C)C)ccc3c2=O)c1	0	85	0	0	0	0
SMILES	HIV Rev-RRE inh	CYP2C19 inhib	CYP2C9 act	Cav3 T inh	CYP2C9 inh	CYP2C19 act
O=c1[nH]c(=O)n(Cc2ccc(F)cc2)c(O)c1C=NCC1CCCO1 (stereo not drawn)	0	0	0	0	0	0
CCCCCCCCCOc1ccc2[nH]cc(CCN)c2c1	-	-	-	0	-	-
CCCCCSc1cc(OC)c(CCN)cc1OC	0	96	0	0	0	0
COc1ccc(CCNCc2ccncc2)cc1	0	90	0	0	72	0
COc1ccc(CCNC(C)CCc2ccc(OC)cc2)cc1 (stereo not drawn)	0	55	0	0	0	0
CCN1CCN(c2ccc(NC(=O)C(C)C)cc2Cl)CC1	0	0	0	0	0	0
O=C(Nc1ccc(Br)cc1)c1nn(C23CC4CC(CC(C4)C2)C3)cc1Br	0	0	0	0	0	0
COc1ccc(CCNCc2ccc(OC)c(OC)c2OC)cc1	0	62	0	0	0	0
COc1ccccc1CCNC1CCC(C(C)(C)C)CC1 (stereo not drawn)	0	0	0	0	0	0
COc1ccc(OCC(=O)N2CCN(CC3CC4C=CC3C4)CC2)cc1 (stereo not drawn)	0	0	0	0	0	0
C#CCOCOCC#CCN(CC)CC	0	0	0	0	0	0
Cc1ccc(-n2nc(C)cc2NC(=O)COc2cc(C)cc3oc(=O)c4c(c23)CCC4)cc1	0	0	0	0	80	0
Nc1nnc(CCN2CCCCC2)s1	0	-	-	0	-	-
C=C1C(=O)O[C@@H]2C[C@@H](C)[C@@H]3C4OC4C(=O)[C@@]3(C)[C@@H](O)[C@H]12 (stereo partly drawn)	-	-	-	0	-	-
CC(O)(CS(=O)(=O)c1cccc(C(F)(F)F)c1)C(=O)Nc1ccc(C(F)(F)F)cc1 (stereo not drawn)	0	83	0	0	0	0
CC(O)(CS(=O)(=O)c1ccccc1)C(=O)Nc1cccc(C(F)(F)F)c1 (stereo not drawn)	0	69	0	0	0	0
Cc1oc2ccc(OC(=O)N(C)C)cc2c1C(=O)OC(C)C	0	78	0	0	65	0
COC(=O)C1=C(c2cc3ccccc3s2)C[C@@H]2CC[C@H]1N2C(=O)NC1CCCCC1	-	-	-	0	-	-
O=C(c1cc2cc3ccc(Cl)cc3nc2o1)N1CCC2(CC1)OCCO2	0	0	0	0	0	0
O=c1[nH]c(=O)n(Cc2ccco2)c(O)c1C=NCc1cccs1	0	0	0	0	0	0
Fc1ccc(CCNCc2ccccc2Cl)cc1	0	96	0	0	0	0
CN(C)c1ccc(C(=O)c2ccc(N(C)C)cc2)cc1	0	66	2.2	0	0	0
CCOC(=O)c1c(C)n(CCN2CCN(C)CC2)c2ccc(OC)cc12	0	0	0	0	0	0
O=c1[nH]c(=S)n(Cc2ccco2)c(O)c1C=NCc1cccs1	0	0	0	0	59	0
Cc1cc(OCC(=O)Nc2cc(C)nn2-c2ccccn2)c2c3c(c(=O)oc2c1)CCC3	-	0	0	-	0	0
SMILES	HIV Rev-RRE inh	CYP2C19 inhib	CYP2C9 act	Cav3 T inh	CYP2C9 inh	CYP2C19 act
C/C(=C\c1ccc(N(C)C)cc1)[N+](=O)[O-]	73	0	0	-	0	0
CCOC(=O)c1c(C)n(CCOC)c2ccc(O)cc12	0	69	0	0	0	0
CCC(=NCCCN(CC)CC)c1c(O)n(C2CCCCC2)c(=O)[nH]c1=O	0	56	0	0	0	0
Cc1cc(N2C(=O)C3CCCN3C2c2ccccc2)no1 (stereo not drawn)	0	0	0	0	0	0
CC(=NCc1cccnc1)c1c(O)n(-c2ccccc2C)c(=O)[nH]c1=O	0	84	0	0	60	0
O=C(Cc1ccccc1)N1CCN(CC2CC=CCC2)CC1 (stereo not drawn)	0	0	0	0	0	0
Cc1nn(-c2ccccc2)c(Cl)c1C1C(C#N)=C(N)Oc2c1c(=O)oc1ccccc21 (stereo not drawn)	0	0	0	-	99	0
